# Results published in ChEMBL document CHEMBL4513216, “Probing the Open Global Health Chemical Diversity Library for Multistage-Active Starting Points for Next-Generation Antimalarials” (ACS Infect Dis, 2020).
# Test: Toxicity liver stage against HepG2, at 10uM
# Assay type: cell-based
# Design: test concentration 10 uM, cell line HepG2-A16-CD81EGFP
# Settings: human, HepG2-A16-CD81EGFP cells; read-out: INHIBITION
# How it was run: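 Uninfected HepG2-A16-CD81EGFP cells, 3 × 10^3 per well, 1536-well, plated on prespotted compound at 10 μM final, parasite-free screening media added to match infected plates; puromycin 10 μM positive, DMSO 0.5% negative; run in parallel with 48 h PbLuc assay at 37 °C, 5% CO2; viability by CellTiter-Glo luminescence, normalized to controls.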
row,SMILES,cytotoxicity at 10 µM [%]
1,Cc1cc(N2CCCC2)nc(CNS(=O)(=O)Cc2ccccc2)n1,7.48
2,CN1CCOC(C(=O)N2CCOC3(CCCC3)C2)C1 (stereo not given),7.28
3,COCCNC(=O)[C@H]1CN(c2nnc(C)s2)C[C@H]2OCC[C@@H]12,-1.96
4,COc1ncccc1CNC(=O)Nc1cc(C)nn1C,-5.13
5,Cn1cnc2cc(CCC(=O)Nc3n[nH]c(C4CC4)n3)ccc21,5.21
6,O=C1[C@@H]2CCN(Cc3ccoc3)C[C@@H]2OCCN1Cc1cccnc1,-0.671
7,O=C1Nc2ccccc2NC12CCN(c1cccc(C(F)(F)F)n1)CC2,2.31
8,CN(Cc1cnn(C)c1)C(=O)NCCc1ccc2c(c1)OCCO2,-15.4
9,CCNc1nc(C)c(C(=O)N(C)Cc2noc(C)n2)s1,2.43
10,CN(C)Cc1cnc(C2CCN(C(=O)c3cc(F)cc(F)c3)C2)[nH]1 (stereo not given),2.5
11,CSc1ccc(C(=O)N2CC(=O)N(CC3CC3)CC(O)C2)cc1 (stereo not given),0.174
12,Cc1nc(NC(=O)N(C)Cc2ccsc2)nn1C,1.81
13,Cc1nc(CN2CCCC(N(C)Cc3c(C)noc3C)C2)no1 (stereo not given),-0.866
14,CN1CCN(C(=O)c2cc(C#N)cs2)c2ccccc2C1,10.2
15,CC(C)(C)NS(=O)(=O)c1ccc(NC(=O)C2CC2)cc1,-6.73
16,Cn1cc(CN2CC[C@@H](O)[C@@H]2Cc2ccccc2)cn1,-71.2
17,CN(C)C(=O)[C@@H]1C[C@@H]2CCN(Cc3nccs3)C[C@@H]2O1,2.67
18,Cc1ccc(-c2nnc(CN3CCc4nn(C)c(=O)cc4C3)o2)cc1,-23.4
19,Cc1cccc(=O)n1CCCNc1ncnc2c1CCNCC2,-9.53
20,CC(Nc1ccc(C(F)(F)F)cc1C#N)c1cccc(S(N)(=O)=O)c1 (stereo not given),-3.09
21,Cc1cc(CNc2ccnn2C)ccc1-n1cncn1,-43.2
22,CCN(CC(=O)NC(C)C)S(=O)(=O)N1CCCCC1C (stereo not given),-1.14

row,SMILES,cytotoxicity at 10 µM [%]
1,COc1cccc(COCC(=O)N2CCCC(c3ccn[nH]3)C2)c1 (stereo not given),-20.9
2,Cc1cc(C)n(-c2ccccc2NC(=O)NCCS(=O)(=O)CC(C)C)n1,-3.92
3,O=C(NCC(Cc1cccc(F)c1)N1CCCC1=O)C1CCCC1 (stereo not given),1.39
4,FC(F)(F)Oc1ccc(-c2noc([C@@H]3Cc4nc[nH]c4CN3)n2)cc1,-7.47
5,CCc1nc(CCNc2ncccn2)sc1C,14.4
6,CCC1CN(c2cnn(C)c(=O)c2Cl)CCO1 (stereo not given),-1.26
7,CN(C)C(=O)N1C[C@@H]2CCCO[C@@H]2[C@H](N(C)Cc2ccco2)C1,-7.82
8,Cc1ccsc1CN1CC[C@H]2O[C@H](C(=O)N3CCCO3)CC[C@H]21,4.52
9,Cc1nnc([C@@H]2CC[C@@H]3[C@@H](CCN3S(=O)(=O)C3CC3)O2)o1,-77
10,CS(=O)(=O)c1ccc(CNC(=O)N2CCC(C(N)=O)C2)cc1 (stereo not given),-8.03
11,CCN(CC1CCOC1)C(=O)c1ccn(-c2ccc(OC)cc2)n1 (stereo not given),-4.19
12,CC(C)S(=O)(=O)N1CCC(c2cc3n(n2)[C@@H](C(F)(F)F)C[C@@H](C)N3)C1 (stereo not given in full),-1.96
13,Cc1ccc(C(=O)N2C[C@@H]3OCCN(CCN4CCCC4)[C@@H]3C2)cn1,2.39
14,CCc1nc(N)nc(NCc2cnn3cccnc23)c1C,52.5
15,CC(O)C1CCN(c2cc(Cl)ccc2C#N)CC1 (stereo not given),4.92
16,CCc1nnc2n1CCN(c1nc(C)cc(N(C)C)n1)C2,-5.89
17,CN(Cc1ccncc1)C(=O)NC1CCS(=O)(=O)C1 (stereo not given),-2.94
18,Cc1noc(C)c1-c1cncc(C2CCCN2Cc2ncc[nH]2)n1 (stereo not given),-8.89
19,COc1cc(CNC(C)Cn2cccn2)cc(Cl)c1OC (stereo not given),-1.14
20,O=C(Nc1ccccc1)c1nn(C2CCS(=O)(=O)C2)c2c1CCCC2 (stereo not given),-9.75
21,Cc1cc(C(=O)N(C)S(=O)(=O)C(C)C)ccc1F,-54.3
22,Cc1n[nH]c(C)c1C1COCCN1C(=O)c1cccc(F)c1F (stereo not given),-8.45

row,SMILES,cytotoxicity at 10 µM [%]
1,CN(Cc1nccn1C)S(=O)(=O)N1CCCC1c1ccco1 (stereo not given),3.21
2,CC(C)c1n[nH]c(C(=O)NC(C)c2ccncc2)c1Br (stereo not given),-5.85
3,Cn1ccc(NC(=O)CN2CCN(C3CCCC3)C(=O)C2)n1,4.31
4,FC(F)(F)c1ccc(-c2noc3c2CN(CC2CCCO2)CC3)cc1 (stereo not given),1.99
5,Cc1nc2c(c(N(C)CC3Cc4ccccc4CN3C)n1)CCNCC2 (stereo not given),-29
6,CSCCC(=O)N1CCCC(n2ccnc2)C1 (stereo not given),-6.28
7,CC(O)c1cccc(-n2c(CCC(=O)O)nc3ccccc32)c1 (stereo not given),2.16
8,CC(C(=O)N1CCCN(Cc2ccc(C#N)cc2)CC1)n1cccn1 (stereo not given),-5.6
9,COc1cc(C(=O)N2CCCC(c3cc(C)[nH]n3)C2)ccc1C (stereo not given),-17.5
10,Cc1csc(C(=O)N2CCC(S(C)(=O)=O)C2)c1 (stereo not given),-5.21
11,Cc1cc(F)ccc1C(=O)N1CCN(C)C2(CCC(=O)N(C)CC2)C1 (stereo not given),4.78
12,Cc1n[nH]c(C)c1-c1c(C#N)c(N)nc2c1CCc1[nH]ccc1-2,2.83
13,COc1cccc(-c2ncc(CN3CC[C@@H]4CC[C@H](C3)N4)s2)c1,-12.4
14,CC(C)CN1CCN(C(=O)c2ccn(C)c(=O)c2)CC1,-17.2
15,Cc1nnc(SCC(=O)c2cc3c(cc2Cl)NC(=O)C3)o1,-5.28
16,CCN1C(=O)C(c2ccccc2)CC12CCN(CCO)CC2 (stereo not given),1.26
17,O=C(CN1CCCC(c2ccn[nH]2)C1)Nc1nncs1 (stereo not given),-43.9
18,NC(=O)c1cccc(OCC(=O)N2CCCC(n3cccn3)C2)c1 (stereo not given),-13.5
19,CN(Cc1ccc(C(=O)Nc2sccc2C#N)cc1)Cc1ccno1,-1.65
20,Cn1cc(C(=O)N2CCCCC2CCc2ccccc2)cn1 (stereo not given),-7.45
21,CCC(CO)N(Cc1ccccn1)C(=O)c1ccc(C)c(Cl)c1 (stereo not given),-0.054
22,CC(C)CN1Cc2c(C(=O)N(C)C)ncn2-c2ccccc2S1(=O)=O,3.63

row,SMILES,cytotoxicity at 10 µM [%]
1,O=C(c1ccc(-n2cnnc2)cc1)N1CCC(Nc2cccnn2)CC1,-6.12
2,CC(C)(C)n1ncc2c1CCCC2NCc1cccc(C(N)=O)c1 (stereo not given),-0.25
3,O=S(=O)(Cc1cccc(F)c1)Nc1cc(Cl)ccn1,-8.69
4,CSC(C)C(=O)N(C)C1CCN(c2ccc(Cl)cc2)CC1 (stereo not given),0.204
5,Cc1cnn(CC2CCCN2CC(=O)Nc2cc(C(C)C)no2)c1 (stereo not given),4.23
6,CCc1ccc(C(=O)N2CCCC2c2c(C)nn(C)c2OC)o1 (stereo not given),6.16
7,Cc1noc(-c2cccnc2N(C)Cc2cscn2)n1,-4.23
8,O=C(COc1ccccc1F)NCC(O)(c1ccccc1)C1CC1 (stereo not given),-3.68
9,COCC(=O)N1CCC2(CCCN(Cc3cnn(C)c3)C2)C1 (stereo not given),-73.3
10,CN(C)CCN1C[C@@H]2CN(S(=O)(=O)c3cccs3)C[C@@H]2C1=O,0.0221
11,COc1ncccc1CNC(=O)NCCNS(C)(=O)=O,-14.4
12,Cc1ccc(S(=O)(=O)N2CC[C@@H](O)C2)c(F)c1,-10.2
13,O=C(c1ccn(-c2cccc(Cl)c2)n1)N1CCN(CCO)CC1,-17.1
14,Cc1occc(=O)c1OCC(=O)N1CCc2ccccc2C1,-0.765
15,COCCN1CCC(CNC(=O)c2cc(C)cc(C)c2)C1 (stereo not given),-7.32
16,Cc1cc(-c2cnc(N(C)C)nc2C2CCCCN2C(=O)C2CC2)on1 (stereo not given),0.095
17,CCc1cc(CNC(=O)C2CCC(=O)N(Cc3ccccc3F)C2)on1 (stereo not given),1.48
18,Cn1nc(C(=O)N2CCCCC2c2nc3cc(F)ccc3[nH]2)ccc1=O (stereo not given),-18.2
19,CC(C)NC(=O)c1cnc(Sc2nccn2C)c(Cl)c1,-41.4
20,CCOC(=O)[C@H]1CNC[C@@H]1C(=O)OCC,6.1
21,CCc1cc(C(=O)N2CCC(C3CCN(c4ncccn4)CC3)C2)on1 (stereo not given),2.25
22,Cn1cnc2c1CCN(CC(=O)NC1CCCCNC1=O)C2 (stereo not given),-5.97

row,SMILES,cytotoxicity at 10 µM [%]
1,CCc1cnc2c(c1NCc1cccc(OC)c1)c(=O)n(C)c(=O)n2C,24.8
2,O=C(C1CC1)N1C[C@H]2CCCN(S(=O)(=O)c3ccc4c(c3)CCC4)[C@H]2C1,8.52
3,CC(O)(CCc1ccccc1)CNC(=O)c1ccsc1 (stereo not given),-1.18
4,O=C(CCc1cc2n(n1)CCN(Cc1ncc[nH]1)C2)N1CCCC1,-5.77
5,Cc1ccc(N2C[C@@H]3OCCN(Cc4c(C)noc4C)[C@@H]3C2)nn1,-1.62
6,N#Cc1nccnc1N1CCC(Cc2ccccc2)C1 (stereo not given),-8.68
7,O=S(=O)(Cc1nc(C2CC2)no1)c1ccccc1F,8.11
8,CC(=O)N1CCCN(c2cc(C3CN(C)CCO3)nc(C)n2)CC1 (stereo not given),7.47
9,CCc1nc(N)nc(NCCC(=O)NC2CCCCC2)c1C,-38.9
10,CCNc1cc2c(nn1)CCN(C(=O)c1cccc3c1OCO3)C2,-9.88
11,CC(C)c1noc(CCC(=O)NCC2CC2)n1,-28.7
12,Cc1cc(C(=O)N2CCc3ncc(CN4CCOCC4)n3CC2)no1,3.76
13,CSCc1cccc(S(=O)(=O)N2CCC(C)CC2)c1,13.1
14,CC(Nc1ncnc2c1CCNC2)c1ccc2c(c1)CCCC2 (stereo not given),42
15,Cc1nc(-c2cc(C(=O)NCCN3CCOCC3)c3ccccn23)cs1,3.59
16,COc1ccc(C)cc1C(=O)NC1(C#N)CCOCC1,1.98
17,Cc1nc2c(c(C)c1CC(=O)Nc1ccc(Cl)cc1)c(=O)[nH]n2C,-2.85
18,CN(Cc1cccnc1)CC1CN(C(N)=O)Cc2nccn2C1 (stereo not given),-80.3
19,OCCn1cc(CN2CCN(CCOc3ccc(F)cc3)CC2)cn1,-11.1
20,Cn1cc(CN2C[C@@H]3OCCN(c4ncccn4)[C@@H]3C2)cn1,-75.1
21,CN(C(=O)CCNC(=O)NC1CCCCC1)c1ccccc1,-0.575
22,Cc1cc(=O)n2nc(Oc3ccc(F)c(F)c3)sc2n1,-15.8
